Compound activity as filed in PubChem BioAssay.
Most compounds without a hit are left out; they make up all but 1.4% or so of the library.
A3A deaminase: blocks human APOBEC3A ssDNA deamination. P31941. recombinant A3A, FAM/TAMRA ssDNA deamination fluorescence. inhibition, % at 20 µM. actives 0.41% (n = 330,000). AID 493011;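 active = at least 40% inhibition at 20 µM here, with at most 30% in a related deaminase screen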
Target sequence (P31941 whole entry, looked up): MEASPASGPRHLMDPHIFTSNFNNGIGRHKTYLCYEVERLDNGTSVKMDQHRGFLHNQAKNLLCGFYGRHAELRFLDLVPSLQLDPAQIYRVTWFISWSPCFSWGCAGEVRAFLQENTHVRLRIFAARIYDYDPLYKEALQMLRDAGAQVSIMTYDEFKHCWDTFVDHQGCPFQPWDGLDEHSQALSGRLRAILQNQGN
hiPSC survival: enhancers of human iPSC single-cell survival; AID 602274; hiPSC single-cell survival, ATPlite luminescence; 100% = ROCK inhibitor wells, 0% = DMSO; survival enhancement, % at 20 µM; actives 0.044% (n = 360,000); in the data active = survival enhancement above about 18%;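 note: cells exposed to compounds for 16 hours before the ATP read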
HKDC1 inh: HKDC1 (human) hexokinase inhibition; Q2TB90; recombinant HKDC1, G6PDH/diaphorase resazurin coupled fluorescence; inhibition, % at 20 µM; actives 0.16% (n = 340,000);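 active = inhibition above about 35% when tested at 20 µM, limit read from the data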
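Test system: Recombinant HKDC1 (HK5) hexokinase enzyme, produced in-house | Input: HKDC1 at 5 µg/mL | Buffer or medium: Tris pH 8.0 buffer with MgCl2, Tween-20, BSA, BME | Schedule: 90 min reaction incubation at room temperature, dark | Technique: Resazurin-to-resorufin fluorescence via G6PDH and diaphorase coupling, 525/613 nm | Controls: DMSO wells with and without enzyme mix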
A3G deaminase: inhibitors of human APOBEC3G DNA deaminase; Q9HC16; recombinant A3G, ssDNA deamination FAM/TAMRA fluorescence; inhibition, % at 20 µM; actives 0.28% (n = 330,000); AID 493012;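 active = inhibition of at least 40% at 20 µM, with no more than 30% in the related APOBEC3A deaminase screen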
Target sequence (Q9HC16 whole entry, looked up): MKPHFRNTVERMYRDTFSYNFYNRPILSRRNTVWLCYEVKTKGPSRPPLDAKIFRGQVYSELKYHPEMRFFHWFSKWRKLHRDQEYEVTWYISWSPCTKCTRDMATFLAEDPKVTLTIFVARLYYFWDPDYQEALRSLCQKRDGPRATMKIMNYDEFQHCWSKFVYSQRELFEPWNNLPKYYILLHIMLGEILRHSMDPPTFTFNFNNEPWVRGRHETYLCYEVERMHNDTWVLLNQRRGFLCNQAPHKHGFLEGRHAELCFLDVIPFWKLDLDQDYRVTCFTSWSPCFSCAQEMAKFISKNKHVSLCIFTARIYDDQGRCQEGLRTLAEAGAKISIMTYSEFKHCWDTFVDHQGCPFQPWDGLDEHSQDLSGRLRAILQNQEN
PfGluPho inh: PfG6PD (Plasmodium falciparum) enzyme inhibition; actives 0.78% (n = 350,000); AID 504690; PfGluPho enzyme, NADPH resazurin-diaphorase fluorescence; inhibition, % at 20 µM;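 active = inhibition reaching at least a set limit at 20 µM in the primary screen, cut at about 59% in these data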
PfG6PD confirm: PfG6PD inhibition, single-dose confirmed; shares compounds with PfGluPho inh; recombinant PfGluPho, NADPH-diaphorase-resazurin fluorescence; inhibition, % at 20 µM; actives 34% (n = 2,400);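 active = inhibition of at least 50% at 20 µM in any single replicate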
Diaph ctr 10uM: counter-screen for P. falciparum G6PD inhibitors: diaphorase inhibitors, oxidizers | shares compounds with PfGluPho inh | diaphorase-coupled resazurin reduction, fluorescence, NADPH 10 uM | inhibition, % at 20 µM | actives 39% (n = 820) | AID 504862;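 active = average inhibition reaching 50% or more with the compound at 20 µM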;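 note: resorufin red fluorescence formed as diaphorase reduces resazurin using NADPH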
Diaph ctr 30uM: counter-screen for P. falciparum G6PD inhibitors: diaphorase inhibitors, oxidizers. Diaphorase/resazurin coupled assay, resorufin fluorescence, 30 uM NADPH. actives 29% (n = 820). inhibition, % at 20 µM. AID 504863. shares compounds with PfGluPho inh;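 active = inhibition averaging 50% or more, tested at 20 µM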
Large screens that a line does not name were inactive (follow-up assays come after a bar, where shown).

CCn1c(C)nc2cc(C(=O)OC(C(F)(F)C(F)F)C(F)(F)C(F)F)ccc21	PfGluPho inh 61.3 | PfG6PD confirm inactive
Cc1cc(=S)nc(-c2ccccn2)[nH]1	none
Nn1cnnc1N/N=C\c1ccc(-c2ccccc2[N+](=O)[O-])o1	PfGluPho inh 80.5 (no result: A3A deaminase, A3G deaminase) | PfG6PD confirm 53.4 | Diaph ctr 10uM 73.6 | Diaph ctr 30uM 56.5
O=C(Nc1ccccc1)OC[C@@H]1C=CS(=O)(=O)N1Cc1ccc(Br)cc1	none (no result: A3A deaminase, HKDC1 inh, A3G deaminase, PfGluPho inh)
O/N=C1/CCc2cccc3cccc1c23	none
COc1cc(/C=C/c2nc3ccc([N+](=O)[O-])cc3s2)ccc1OCC(=O)O	none (no result: hiPSC survival, HKDC1 inh, PfGluPho inh)
COc1ccc(NC(C)C(=O)N/N=C/c2cc(Br)ccc2OC)cc1 (stereo not drawn)	PfGluPho inh 85.8 | PfG6PD confirm 62.4 | Diaph ctr 10uM inactive | Diaph ctr 30uM inactive
CN1CC(=O)N(CC(=O)Nc2ccc(N(C)C)cc2)c2ccccc2C1=O	PfGluPho inh 63 | PfG6PD confirm inactive
COC(=O)/C(=N/Nc1ccc(C)cc1)N1CCCc2ccccc21	PfGluPho inh 76.2 | PfG6PD confirm inactive
CCOC(=O)C1(Cc2ccccc2Cl)CCN(Cc2csc(C(C)=O)c2)CC1	PfGluPho inh 63.1 | PfG6PD confirm inactive
O=C(O)c1cccc(Sc2cc(Cl)ccc2C(=O)O)c1	none
O=C(Nc1ccccc1C(=O)N/N=C/c1ccco1)c1ccccc1Cl	PfGluPho inh 69.6 | PfG6PD confirm 51.5 | Diaph ctr 10uM 51.6 | Diaph ctr 30uM inactive
O=C(/C=C/[C@H]1O[C@@H](n2cnc3c(NC(=O)c4ccccc4)ncnc32)[C@H](O)[C@@H]1O)NCc1cccc2ccccc12	none (no result: A3A deaminase, HKDC1 inh, A3G deaminase, PfGluPho inh)
CCOc1ccc(S(=O)(=O)Nc2cccc(C(=O)N3CC(C)OC(C)C3)c2)cc1 (stereo not drawn)	none
O=C(CNC(=O)C1COc2ccccc2O1)N/N=C\c1ccccc1Cl (stereo not drawn)	PfGluPho inh 60.2 | PfG6PD confirm inactive
COc1cc(/C=C2\CCC(C)C3=C(c4cc(OC)c(OC)c(OC)c4)C(C#N)=C(N)OC32)cc(OC)c1OC (stereo not drawn)	none (no result: A3A deaminase, A3G deaminase)
COc1ccc(C2C(Oc3ccccc3)C(=O)N2c2ccc(C)c(C)c2)cc1OC (stereo not drawn)	PfGluPho inh 81.3 | PfG6PD confirm inactive
COc1ccc2c(c1)CCc1cc(C(=O)N3CCN(c4ccc(N5CCOCC5)nn4)CC3)sc1-2	PfGluPho inh 77.4 | PfG6PD confirm inactive
CCCC(=O)Nc1nc2ccc(OCC)cc2s1	none
Cc1cc(Br)ccc1NC(=O)CN(C)C(=O)CNC(=O)Cc1ccccc1	none
Cc1sc(NC(=O)Nc2ccccc2)c(C(N)=O)c1C	PfGluPho inh 73.8 | PfG6PD confirm inactive
O=S(=O)(N/N=C/c1cccc(OC2CSC2)c1)c1ccccc1	none
CC1(C(=O)NCCC#N)CCN1C(=O)C1(c2ccccc2)CCCC1 (stereo not drawn)	none (no result: A3A deaminase, HKDC1 inh, A3G deaminase, PfGluPho inh)
COc1ccc(O)c(/C=c2/sc3nc4cc(C)c(C)cc4n3c2=O)c1	PfGluPho inh 68.4 | PfG6PD confirm inactive
Cc1[nH]c(-c2ccccn2)nc(=S)c1Cl	PfGluPho inh 68.6 | PfG6PD confirm inactive
COC(=O)NC(=S)Nc1ccc(Oc2ccc(Cl)cc2Cl)c(Cl)c1	PfGluPho inh 82.1 | PfG6PD confirm inactive
CNc1cncc(-c2cccc(O)c2)n1	none (no result: A3A deaminase, HKDC1 inh, A3G deaminase, PfGluPho inh)
Cc1ccc(S(=O)(=O)Nc2nc(C)c(C(=O)N/N=C/c3ccccc3)s2)cc1	PfGluPho inh 76 | PfG6PD confirm 67 | Diaph ctr 10uM 62 | Diaph ctr 30uM inactive
CCc1ccc(S(=O)(=O)/N=C2\C=CC(=O)c3ccccc32)cc1	none (no result: hiPSC survival, HKDC1 inh, PfGluPho inh)
Cc1nc2ccc(C(=O)Nc3ccc4c(c3)OCC(=O)N4)cn2c1N(C)C(=O)CCc1ccccc1	none (no result: A3A deaminase, HKDC1 inh, A3G deaminase, PfGluPho inh)
COC(=O)[C@]12CCCCC=C1N(Cc1ccc(Cl)cc1Cl)C(=O)[C@H](CC(=O)N1CCCC1)C2	none (no result: A3A deaminase, HKDC1 inh, A3G deaminase, PfGluPho inh)
O=C(NCc1ccccn1)C(=O)NCC1OCCN1S(=O)(=O)c1ccc([N+](=O)[O-])cc1 (stereo not drawn)	none
CCc1ccccc1NC(=O)NNC(=O)CCc1ccc(OC)cc1	none
Cc1nc2nc(C)n(CCN3CCOCC3)c(=O)c2c(-c2cccc([N+](=O)[O-])c2)c1C(=O)CCCCCCCCCCN1CCC(c2ccccc2)(c2ccccc2)CC1	none (no result: A3A deaminase, A3G deaminase)
CC(=O)Nc1cc2c(cc1[N+](=O)[O-])-c1ccccc1C2O (stereo not drawn)	PfGluPho inh 80.9 (no result: A3A deaminase, A3G deaminase) | PfG6PD confirm 83.4 | Diaph ctr 10uM inactive | Diaph ctr 30uM inactive
O=[N+]([O-])c1ccc2nc(-c3ccccc3)[nH]c2c1	PfGluPho inh 68 | PfG6PD confirm inactive
COc1cccc(/C=N/NC(=O)c2cccc3ccccc23)c1	none
Cc1ccc(/C=C/C(=O)Nc2sc(C)c(C)c2C(=O)OC(C)C)o1	PfGluPho inh 59.7 | PfG6PD confirm inactive
COc1ccc(-c2noc(CCC(=O)NCCc3ccccc3)n2)cc1OC	none
COCc1cc(C)nc(SCc2ccccc2)c1C#N	none
COc1ccc(C(CC(=O)N2CCCC(C)C2)c2c(OC)cc(OC)c3ccc(=O)oc23)cc1 (stereo not drawn)	none
CC(C)OCCCNC(=S)Nc1ccc(S(N)(=O)=O)cc1	PfGluPho inh 60.7 | PfG6PD confirm inactive
CCOC(=O)c1csc(NC(=O)CN2CCN(C)CC2)n1	none
Cc1ccc(O)c(NC2=C(Cl)C(=O)N(Cc3ccccc3)C2=O)c1	PfGluPho inh 84.9 (no result: A3A deaminase, A3G deaminase) | PfG6PD confirm inactive
COc1cc(/C=N/NC(=O)c2ccc(CN3C(=O)c4cccc5cccc3c45)cc2)cc(OC)c1O	PfGluPho inh 63.8 | PfG6PD confirm inactive
C/C(N)=C(/C#N)C(=O)CSc1nc2ccccc2c(=O)n1Cc1ccc(C)cc1	none
COCC(=O)/C=C1\Sc2ccccc2N1C	none
CN(C)c1ccc(C=Nc2ccc(N(C)C)cc2)cc1	PfGluPho inh 66 | PfG6PD confirm inactive
CCOc1ccccc1C=NNC(=O)CCCCC(=O)NN=Cc1ccccc1OCC	PfGluPho inh 124.9 (no result: A3A deaminase, A3G deaminase) | PfG6PD confirm 78.2 | Diaph ctr 10uM inactive | Diaph ctr 30uM 54.3
CCN(CC)C(=O)C1=C(C)N(CCCOC)C(=O)C(CC(=O)NCCCCc2ccccc2)C1 (stereo not drawn)	none (no result: A3A deaminase, HKDC1 inh, A3G deaminase)
CCn1c2ccccc2c2cc(/C=N/n3cn[nH]c3=S)ccc21	PfGluPho inh 62.6 | PfG6PD confirm 52.1 | Diaph ctr 10uM inactive | Diaph ctr 30uM inactive
